Source: ChEMBL document CHEMBL1123568 (J Med Chem, 1987)
Values after ≈ are worked out from the molar mass of the structure shown.

Legend:
Assay type in all cases: functional
Pseudomonas aeruginosa [1] = assay: Antimicrobial activity against the Pseudomonas aeruginosa K 799/WT by 2-fold agar dilution method using brain-heart infusion agar.
Pseudomonas aeruginosa [2] = assay: Antimicrobial activity against the Pseudomonas aeruginosa K 799/61 by 2-fold agar dilution method using brain-heart infusion agar.
Streptococcus pyogenes [3] = assay: Antimicrobial activity against the streptococcus pyogenes EES 61 by 2-fold agar dilution method using brain-heart infusion agar.
Escherichia coli [4] = assay: Antimicrobial activity against the Escherichia coli H560 by 2-fold agar dilution method using brain-heart infusion agar.
In short: (§1)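 Read-out is the MIC, found by twofold agar dilution in brain-heart infusion agar. Strains were Escherichia coli H560, Staphylococcus aureus 45 and Staphylococcus aureus ATCC 6538 P.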

Micrococcus luteus = assay: Antimicrobial activity against the micrococcus luteus 9341 by 2-fold agar dilution method using brain-heart infusion agar.
Staphylococcus aureus [5] = assay: Antimicrobial activity against the Staphylococcus aureus ATCC 6538 P by 2-fold agar dilution method using brain-heart infusion agar.; conditions: ATCC 6538, Brain; in short: as §1
Klebsiella pneumoniae = assay: Antimicrobial activity against the klebsiella pneumoniae 8045 by 2-fold agar dilution method using brain-heart infusion agar.
Klebsiella aerogenes = assay: Antimicrobial activity against the enterobacter aerogenes ATCC 13048 by 2-fold agar dilution method using brain-heart infusion agar.; conditions: ATCC 13048, Brain
Enterococcus faecium = assay: Antimicrobial activity against the faecium ATCC 8043 by 2-fold agar dilution method using brain-heart infusion agar.; conditions: ATCC 8043, Brain
Staphylococcus aureus [6] = assay: Antimicrobial activity against the Staphylococcus aureus 45 by 2-fold agar dilution method using brain-heart infusion agar.; in short: as §1
Escherichia coli [7] = assay: Antimicrobial activity against the Escherichia coli JUHL by 2-fold agar dilution method using brain-heart infusion agar.
[8] = system: Staphylococcus epidermidis; assay: Antimicrobial activity against the Staphylococcus epidermis 3519 by 2-fold agar dilution method using brain-heart infusion agar.
Acinetobacter = assay: Antimicrobial activity against the acinetobacter sp. CMX 669 by 2-fold agar dilution method using brain-heart infusion agar.
Streptococcus pyogenes [9] = assay: Antimicrobial activity against the streptococcus pyogenes 2548 by 2-fold agar dilution method using brain-heart infusion agar.
Streptococcus agalactiae = assay: Antimicrobial activity against the streptococcus agalactiae CMX 508 by 2-fold agar dilution method using brain-heart infusion agar.
Streptococcus equinus = assay: Antimicrobial activity against the streptococcus bovis A 5169 by 2-fold agar dilution method using brain-heart infusion agar.

Row | SMILES | MIC (Pseudomonas aeruginosa [1]) [µg/mL] | MIC (Pseudomonas aeruginosa [2]) [µg/mL] | MIC (Streptococcus pyogenes [3]) [µg/mL] | MIC (Escherichia coli [4]) [µg/mL] | MIC (Micrococcus luteus) [µg/mL] | MIC (Staphylococcus aureus [5]) [µg/mL] | MIC (Klebsiella pneumoniae) [µg/mL] | MIC (Klebsiella aerogenes) [µg/mL] | MIC (Enterococcus faecium) [µg/mL] | MIC (Staphylococcus aureus [6]) [µg/mL] | MIC (Escherichia coli [7]) [µg/mL] | MIC [8] [µg/mL] | MIC (Acinetobacter) [µg/mL] | MIC (Streptococcus pyogenes [9]) [µg/mL] | MIC (Streptococcus agalactiae) [µg/mL] | MIC (Streptococcus equinus) [µg/mL]
1 | CC1COc2c(N3CCN(C)CC3)c(F)cc3c(=O)c(C(=O)O)cn1c23 (stereo not drawn) [OFLOXACIN] | 0.39 (≈ 1.08 µM) | 0.1 (≈ 0.277 µM) | 0.78 (≈ 2.16 µM) | 0.1 (≈ 0.277 µM) | 3.1 (≈ 8.58 µM) | 0.2 (≈ 0.553 µM) | 0.05 (≈ 0.138 µM) | 0.2 (≈ 0.553 µM) | 0.78 (≈ 2.16 µM) | 0.39 (≈ 1.08 µM) | 0.05 (≈ 0.138 µM) | 0.39 (≈ 1.08 µM) | 0.39 (≈ 1.08 µM) | 0.39 (≈ 1.08 µM) | 1.56 (≈ 4.32 µM) | 1.56 (≈ 4.32 µM)
2 | C[C@H]1COc2c(N3CCN(C)CC3)c(F)cc3c(=O)c(C(=O)O)cn1c23.C[C@H]1COc2c(N3CCN(C)CC3)c(F)cc3c(=O)c(C(=O)O)cn1c23.O [LEVOFLOXACIN] | < 0.04 | 0.07 | 0.46 | 0.04 | 1.21 | 0.15 | < 0.04 | 0.07 | 0.46 | 0.3 | 0.07 | 0.3 | 0.3 | 0.26 | 1.21 | 1.21
3 | C[C@@H]1COc2c(N3CCN(C)CC3)c(F)cc3c(=O)c(C(=O)O)cn1c23 [DEXTROFLOXACINE] | 9.75 (≈ 27 µM) | 1.21 (≈ 3.35 µM) | > 9.75 | 9.75 (≈ 27 µM) | > 9.75 | 4.8 (≈ 13.3 µM) | 1.21 (≈ 3.35 µM) | 9.75 (≈ 27 µM) | > 9.75 | 9.75 (≈ 27 µM) | 1.21 (≈ 3.35 µM) | 4.8 (≈ 13.3 µM) | 9.75 (≈ 27 µM) | > 9.75 | > 9.75 | > 9.75
